Data taken from ChEMBL document CHEMBL1926569, “Novel (E)-1-(4-methyl-2-(alkylamino)thiazol-5-yl)-3-arylprop-2-en-1-ones as potent antimicrobial agents” (2011).
Converted amounts (≈) assume the structure as drawn.

What was measured:
Staphylococcus aureus [1] = assay: Antibacterial activity against Staphylococcus aureus ATCC 6538 after 24 hrs by microdilution method; format: functional; conditions: ATCC 6538, 24 h
Summary of the method: (§1)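 Broth microdilution in 96-well plates. Bacterial suspensions were adjusted in sterile saline to 1.0 × 10⁵ CFU/ml, prepared daily and kept at 4 °C. Compound was added to LB broth with 1.0 × 10⁴ CFU per well and shaken at 160 rpm for 24 h at […] (so in the source). MIC is the lowest concentration with no visible growth under a binocular microscope. OD655 was also read. Duplicate, repeated three times.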

Bacillus cereus [2] = assay: Antibacterial activity against clinical isolate of Bacillus cereus after 24 hrs by microdilution method; format: functional; summary of the method: as §1
Micrococcus flavus [3] = assay: Antibacterial activity against Micrococcus flavus ATCC 10240 after 24 hrs by microdilution method; format: functional; conditions: ATCC 10240, 24 h; summary of the method: as §1
Listeria monocytogenes [4] = assay: Antibacterial activity against Listeria monocytogenes NCTC 7973 after 24 hrs by microdilution method; format: functional; conditions: NCTC 7973, 24 h; summary of the method: as §1
Pseudomonas aeruginosa [5] = assay: Antibacterial activity against Pseudomonas aeruginosa ATCC 27853 after 24 hrs by microdilution method; format: functional; conditions: ATCC 27853, 24 h; summary of the method: as §1
Salmonella typhimurium [6] = assay: Antibacterial activity against Salmonella Typhimurium ATCC 13311 after 24 hrs by microdilution method; format: functional, Salmonella enterica subsp. enterica serovar Typhimurium; conditions: Salmonella enterica, ATCC 13311, 24 h; summary of the method: as §1
Escherichia coli [7] = assay: Antibacterial activity against Escherichia coli ATCC 35210 after 24 hrs by microdilution method; format: functional; conditions: ATCC 35210, 24 h; summary of the method: as §1
Enterococcus faecalis [8] = assay: Antibacterial activity against Enterococcus faecalis isolated from human after 24 hrs by microdilution method; format: functional; summary of the method: as §1
Staphylococcus aureus [9] = assay: Antibacterial activity against Staphylococcus aureus ATCC 6538 incubated for 24 hrs followed by serial sub-cultivation for 24 hrs by microdilution method; format: functional; conditions: ATCC 6538, 24 h
Summary of the method: (§2)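 MBC: after the 24 h LB broth microdilution (1.0 × 10⁴ CFU per well, 160 rpm), wells were serially sub-cultured into fresh broth plates and incubated a further 24 h. MBC is the lowest concentration with no visible growth, taken as 99.5% killing of the original inoculum. Duplicate, repeated three times.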

Bacillus cereus [10] = assay: Antibacterial activity against clinical isolate of Bacillus cereus incubated for 24 hrs followed by serial sub-cultivation for 24 hrs by microdilution; format: functional; summary of the method: as §2
Micrococcus flavus [11] = assay: Antibacterial activity against Micrococcus flavus ATCC 10240 incubated for 24 hrs followed by serial sub-cultivation for 24 hrs by microdilution; format: functional; conditions: ATCC 10240, 24 h; summary of the method: as §2
Listeria monocytogenes [12] = assay: Antibacterial activity against Listeria monocytogenes NCTC 7973 incubated for 24 hrs followed by serial sub-cultivation for 24 hrs by microdilution; format: functional; conditions: NCTC 7973, 24 h; summary of the method: as §2
Pseudomonas aeruginosa [13] = assay: Antibacterial activity against Pseudomonas aeruginosa ATCC 27853 incubated for 24 hrs followed by serial sub-cultivation for 24 hrs by microdilution; format: functional; conditions: ATCC 27853, 24 h; summary of the method: as §2
Salmonella typhimurium [14] = assay: Antibacterial activity against Salmonella Typhimurium ATCC 13311 incubated for 24 hrs followed by serial sub-cultivation for 24 hrs by microdilution; format: functional, Salmonella enterica subsp. enterica serovar Typhimurium; conditions: Salmonella enterica, ATCC 13311, 24 h; summary of the method: as §2
Escherichia coli [15] = assay: Antibacterial activity against Escherichia coli ATCC 35210 incubated for 24 hrs followed by serial sub-cultivation for 24 hrs by microdilution; format: functional; conditions: ATCC 35210, 24 h; summary of the method: as §2
Enterococcus faecalis [16] = assay: Antibacterial activity against Enterococcus faecalis isolated from human incubated for 24 hrs followed by serial sub-cultivation for 24 hrs by microdilution; format: functional; summary of the method: as §2
Aspergillus ochraceus [17] = assay: Antifungal activity against Aspergillus ochraceus ATCC 12066 after 72 hrs by serial dilution technique; format: functional; conditions: ATCC 12066, 72 h
Summary of the method: (§3)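 Modified microdilution in 96-well plates. Fungi were kept on malt agar at 4 °C. Spores were washed off in sterile 0.85% saline with 0.1% Tween 80. Compounds were dissolved at 1 mg/ml in 5% DMSO with 0.1% Tween 80 and added to malt broth with inoculum. Plates were shaken at 160 rpm for 72 h at 28 °C. Duplicate, repeated three times.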

Aspergillus niger [18] = assay: Antifungal activity against Aspergillus niger ATCC 6275 after 72 hrs by serial dilution technique; format: functional; conditions: ATCC 6275, 72 h; summary of the method: as §3
Aspergillus flavus [19] = assay: Antifungal activity against Aspergillus flavus ATCC 9643 after 72 hrs by serial dilution technique; format: functional; conditions: ATCC 9643, 72 h; summary of the method: as §3
Talaromyces funiculosus [20] = assay: Antifungal activity against Penicillium funiculosum ATCC 36839 after 72 hrs by serial dilution technique; format: functional; conditions: ATCC 36839, 72 h; summary of the method: as §3
Penicillium ochrochloron [21] = assay: Antifungal activity against Penicillium ochrochloron ATCC 9112 after 72 hrs by serial dilution technique; format: functional; conditions: ATCC 9112, 72 h; summary of the method: as §3
Trichoderma viride [22] = assay: Antifungal activity against Trichoderma viride IAM 5061 after 72 hrs by serial dilution technique; format: functional; conditions: IAM 5061, 72 h; summary of the method: as §3
Candida albicans [23] = assay: Antifungal activity against Candida albicans isolated from human after 72 hrs by serial dilution technique; format: functional; summary of the method: as §3
Aspergillus ochraceus [24] = assay: Antifungal activity against Aspergillus ochraceus ATCC 12066 incubated for 72 hrs followed by serial sub-cultivation for 72 hrs by serial dilution technique; format: functional; conditions: ATCC 12066, 72 h
Summary of the method: (§4)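 MFC: material from 72 h malt broth microdilution wells was serially sub-cultured into fresh broth plates and incubated a further 72 h at 28 °C. Fungicidal concentration is taken from growth after sub-culture. Duplicate, repeated three times.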

Aspergillus fumigatus [25] = assay: Antifungal activity against Aspergillus fumigatus isolated from human incubated for 72 hrs followed by serial sub-cultivation for 72 hrs by serial dilution technique; format: functional; summary of the method: as §4
Aspergillus niger [26] = assay: Antifungal activity against Aspergillus niger ATCC 6275 incubated for 72 hrs followed by serial sub-cultivation for 72 hrs by serial dilution technique; format: functional; conditions: ATCC 6275, 72 h; summary of the method: as §4
Aspergillus flavus [27] = assay: Antifungal activity against Aspergillus flavus ATCC 9643 incubated for 72 hrs followed by serial sub-cultivation for 72 hrs by serial dilution technique; format: functional; conditions: ATCC 9643, 72 h; summary of the method: as §4
Talaromyces funiculosus [28] = assay: Antifungal activity against Penicillium funiculosum ATCC 36839 incubated for 72 hrs followed by serial sub-cultivation for 72 hrs by serial dilution technique; format: functional; conditions: ATCC 36839, 72 h; summary of the method: as §4
Penicillium ochrochloron [29] = assay: Antifungal activity against Penicillium ochrochloron ATCC 9112 incubated for 72 hrs followed by serial sub-cultivation for 72 hrs by serial dilution technique; format: functional; conditions: ATCC 9112, 72 h; summary of the method: as §4
Trichoderma viride [30] = assay: Antifungal activity against Trichoderma viride IAM 5061 incubated for 72 hrs followed by serial sub-cultivation for 72 hrs by serial dilution technique; format: functional; conditions: IAM 5061, 72 h; summary of the method: as §4
Candida albicans [31] = assay: Antifungal activity against Candida albicans isolated from human incubated for 72 hrs followed by serial sub-cultivation for 72 hrs by serial dilution technique; format: functional; summary of the method: as §4
Pseudomonas aeruginosa [32] = assay: Ratio of ampicillin MIC to compound MIC for Pseudomonas aeruginosa ATCC 27853; format: functional
Aspergillus ochraceus [33] = assay: Ratio of bifonazole to compound for Aspergillus ochraceus ATCC 12066; format: functional
Aspergillus niger [34] = assay: Ratio of bifonazole to compound for Aspergillus niger ATCC 6275; format: functional
Talaromyces funiculosus [35] = assay: Ratio of bifonazole to compound for Penicillium funiculosum ATCC 36839; format: functional
Penicillium ochrochloron [36] = assay: Ratio of bifonazole to compound for Penicillium ochrochloron ATCC 9112; format: functional
Trichoderma viride [37] = assay: Ratio of bifonazole to compound for Trichoderma viride IAM 5061; format: functional
Candida albicans [38] = assay: Ratio of bifonazole to compound for Candida albicans isolated from human; format: functional
Aspergillus ochraceus [39] = assay: Ratio of ketoconazole to compound for Aspergillus ochraceus ATCC 12066; format: functional
Aspergillus fumigatus [40] = assay: Ratio of ketoconazole to compound for Aspergillus fumigatus isolated from human; format: functional
Penicillium ochrochloron [41] = assay: Ratio of ketoconazole to compound for Penicillium ochrochloron ATCC 9112; format: functional
Candida albicans [42] = assay: Ratio of ketoconazole to compound for Candida albicans isolated from human; format: functional
Aspergillus ochraceus [43] = assay: Antifungal activity against Aspergillus ochraceus after 72 hrs by serial dilution technique

MIC (Staphylococcus aureus [1]): 61.2 µM (≈ 20 µg/mL)
MIC (Bacillus cereus [2]): 45.9 µM (≈ 15 µg/mL)
MIC (Micrococcus flavus [3]): 30.6 µM (≈ 10 µg/mL)
MIC (Listeria monocytogenes [4]): 91.7 µM (≈ 30 µg/mL)
MIC (Pseudomonas aeruginosa [5]): 61.2 µM (≈ 20 µg/mL)
MIC (Salmonella typhimurium [6]): 61.2 µM (≈ 20 µg/mL)
MIC (Escherichia coli [7]): 45.9 µM (≈ 15 µg/mL)
MIC (Enterococcus faecalis [8]): 76.5 µM (≈ 25 µg/mL)
MIC (Aspergillus ochraceus [17]): 30.6 µM (≈ 10 µg/mL)
MIC (Aspergillus niger [18]): 30.6 µM (≈ 10 µg/mL)
MIC (Aspergillus flavus [19]): 30.6 µM (≈ 10 µg/mL)
MIC (Talaromyces funiculosus [20]): 30.6 µM (≈ 10 µg/mL)
MIC (Penicillium ochrochloron [21]): 30.6 µM (≈ 10 µg/mL)
MIC (Trichoderma viride [22]): 30.6 µM (≈ 10 µg/mL)
MIC (Candida albicans [23]): 45.9 µM (≈ 15 µg/mL)
MIC (Aspergillus ochraceus [43]): 30.6 µM (≈ 10 µg/mL)
SMILES: CNc1nc(C)c(C(=O)/C=C/c2cccc(Cl)c2Cl)s1
MBC (Staphylococcus aureus [9]): 91.7 µM (≈ 30 µg/mL)
MBC (Bacillus cereus [10]): 61.2 µM (≈ 20 µg/mL)
MBC (Micrococcus flavus [11]): 91.7 µM (≈ 30 µg/mL)
MBC (Listeria monocytogenes [12]): 91.7 µM (≈ 30 µg/mL)
MBC (Pseudomonas aeruginosa [13]): 91.7 µM (≈ 30 µg/mL)
MBC (Salmonella typhimurium [14]): 76.5 µM (≈ 25 µg/mL)
MBC (Escherichia coli [15]): 61.2 µM (≈ 20 µg/mL)
MBC (Enterococcus faecalis [16]): 76.5 µM (≈ 25 µg/mL)
MFC (Aspergillus ochraceus [24]): 61.2 µM (≈ 20 µg/mL)
MFC (Aspergillus fumigatus [25]): 61.2 µM (≈ 20 µg/mL)
MFC (Aspergillus niger [26]): 61.2 µM (≈ 20 µg/mL)
MFC (Aspergillus flavus [27]): 76.5 µM (≈ 25 µg/mL)
MFC (Talaromyces funiculosus [28]): 61.2 µM (≈ 20 µg/mL)
MFC (Penicillium ochrochloron [29]): 61.2 µM (≈ 20 µg/mL)
MFC (Trichoderma viride [30]): 61.2 µM (≈ 20 µg/mL)
MFC (Candida albicans [31]): 61.2 µM (≈ 20 µg/mL)
Ratio (Pseudomonas aeruginosa [32]): 10
Ratio (Aspergillus ochraceus [33]): 10
Ratio (Aspergillus niger [34]): 10
Ratio (Talaromyces funiculosus [35]): 10
Ratio (Penicillium ochrochloron [36]): 10
Ratio (Trichoderma viride [37]): 10
Ratio (Candida albicans [38]): 10
Ratio (Aspergillus ochraceus [39]): 10
Ratio (Aspergillus fumigatus [40]): 10
Ratio (Penicillium ochrochloron [41]): 10
Ratio (Candida albicans [42]): 10
